The source made the active and inactive calls. No cut-off for these calls is given here.
Assays:
[1] = target: T1, Cytochrome P450 1A2 (Homo sapiens, UniProt P05177); experiment: Inhibition of human CYP1A2 expressed in Escherichia coli using ethoxyresorufin as substrate up to 100 uM preincubated for 5 mins followed by NADPH addition measured after 20 mins by HPLC analysis; assay type: ADME
T1 sequence (P05177 whole entry): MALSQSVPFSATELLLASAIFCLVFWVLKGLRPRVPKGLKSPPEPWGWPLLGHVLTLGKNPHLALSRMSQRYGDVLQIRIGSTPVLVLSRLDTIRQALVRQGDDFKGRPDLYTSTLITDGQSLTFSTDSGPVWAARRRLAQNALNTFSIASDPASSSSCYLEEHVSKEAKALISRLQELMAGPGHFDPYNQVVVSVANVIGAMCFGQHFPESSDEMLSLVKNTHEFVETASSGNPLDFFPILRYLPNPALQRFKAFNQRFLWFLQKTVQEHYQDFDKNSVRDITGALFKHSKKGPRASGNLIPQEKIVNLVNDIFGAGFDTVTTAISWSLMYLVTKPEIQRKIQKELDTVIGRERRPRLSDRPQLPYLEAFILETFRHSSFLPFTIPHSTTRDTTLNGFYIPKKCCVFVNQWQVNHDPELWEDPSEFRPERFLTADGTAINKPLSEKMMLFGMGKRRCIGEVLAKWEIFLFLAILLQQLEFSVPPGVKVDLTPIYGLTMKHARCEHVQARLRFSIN

[2] = target: Cytochrome P450 2C19 (Homo sapiens, UniProt P33261); experiment: Inhibition of human CYP2C19 expressed in Escherichia coli using S-mephenytoin as substrate up to 100 uM preincubated for 5 mins followed by NADPH addition measured after 20 mins by HPLC analysis; assay type: ADME
[3] = Tmax in C57BL/6J mouse at 3 mg/kg, po; assay type: ADME, organism-based; design: dose 3 mg/kg, route oral; details: in vivo
Procedure, shortened: (§1)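 Single 3 mg/kg oral or iv dose to overnight-fasted male C57BL/6J mice (n = 6). Serial EDTA blood sampling at pre-dose and 0.15–48 h post-dose. Plasma separated at 4 °C, stored at -70 °C and analysed by LC–MS/MS on a C18 column. %F derived against iv AUC. Values are mean SD.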

[4] = system: Mus musculus; experiment: Antidiabetic activity in fed db/db hyperglycemic mouse model assessed as decrease in serum glucose AUC at 3 mg/kg, po measured up to 2 hrs by DPEC-GOD/POD method relative to vehicle-treated control; assay type: functional; design: scale not given: the % may be the effect or the level left
[5] = AUC (0 to infinity) in C57BL/6J mouse at 3 mg/kg, po; assay type: ADME, organism-based; design: time infinity, dose 3 mg/kg, route oral; details: plasma; procedure, shortened: as §1
[6] = system: Mus musculus; experiment: Antidiabetic activity in overnight fasted C57BL/6J mouse assessed as decrease in serum glucose AUC at 3 mg/kg, po administered 0.5 hrs prior to glucose challenge measured up to 240 mins by DPEC-GOD/POD method relative to vehicle-treated control; assay type: functional; design: scale not given: the % may be the effect or the level left
Procedure, shortened: (§2)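 Male C57BL/6J mice fasted overnight with water ad libitum. Dosed orally at 3 mg/kg 0.5 h before the oral glucose load. Serum glucose read by the GOD/POD method at 15–240 min on duplicate samples, then 0–240 min AUC taken. Two-way ANOVA with Bonferroni post test against vehicle. Values are mean SEM.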

[7] = target: Cytochrome P450 2D6 (Homo sapiens, UniProt P10635); experiment: Inhibition of human CYP2D6 expressed in Escherichia coli using bufuralol as substrate up to 100 uM preincubated for 5 mins followed by NADPH addition measured after 20 mins by HPLC analysis; assay type: ADME
[8] = target: Cytochrome P450 2C9 (Homo sapiens, UniProt P11712); experiment: Inhibition of human CYP2C9 expressed in Escherichia coli using diclofenac as substrate up to 100 uM preincubated for 5 mins followed by NADPH addition measured after 20 mins by HPLC analysis; assay type: ADME
[9] = Cmax in C57BL/6J mouse at 3 mg/kg, po; assay type: ADME, organism-based; design: dose 3 mg/kg, route oral; details: in vivo; procedure, shortened: as §1
[10] = system: Mus musculus; experiment: Antidiabetic activity in fed db/db hyperglycemic mouse model assessed as decrease in serum glucose AUC at 3 mg/kg, po measured up to 24 hrs by DPEC-GOD/POD method relative to vehicle-treated control; assay type: functional; design: scale not given: the % may be the effect or the level left
Procedure, shortened: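 Fed male-unspecified db/db mice dosed orally at 3 mg/kg, with blood taken at time points up to 24 h. Serum glucose measured promptly by the GOD/POD method on duplicate samples. Glucose AUC compared with vehicle control by two-way ANOVA with Bonferroni post test. Values are mean SEM.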

[11] = target: Cytochrome P450 3A4 (Homo sapiens, UniProt P08684); experiment: Inhibition of human CYP3A4 expressed in Escherichia coli using midazolam as substrate up to 100 uM preincubated for 5 mins followed by NADPH addition measured after 20 mins by HPLC analysis; assay type: ADME
[12] = Half life in C57BL/6J mouse at 3 mg/kg, po; assay type: ADME, organism-based; design: dose 3 mg/kg, route oral; details: in vivo; procedure, shortened: as §1
[13] = target: T2, Cytochrome P450 2C8 (Homo sapiens, UniProt P10632); experiment: Inhibition of human CYP2C8 expressed in Escherichia coli using paclitaxel as substrate up to 100 uM preincubated for 5 mins followed by NADPH addition measured after 20 mins by HPLC analysis; assay type: ADME
T2 sequence (P10632 whole entry): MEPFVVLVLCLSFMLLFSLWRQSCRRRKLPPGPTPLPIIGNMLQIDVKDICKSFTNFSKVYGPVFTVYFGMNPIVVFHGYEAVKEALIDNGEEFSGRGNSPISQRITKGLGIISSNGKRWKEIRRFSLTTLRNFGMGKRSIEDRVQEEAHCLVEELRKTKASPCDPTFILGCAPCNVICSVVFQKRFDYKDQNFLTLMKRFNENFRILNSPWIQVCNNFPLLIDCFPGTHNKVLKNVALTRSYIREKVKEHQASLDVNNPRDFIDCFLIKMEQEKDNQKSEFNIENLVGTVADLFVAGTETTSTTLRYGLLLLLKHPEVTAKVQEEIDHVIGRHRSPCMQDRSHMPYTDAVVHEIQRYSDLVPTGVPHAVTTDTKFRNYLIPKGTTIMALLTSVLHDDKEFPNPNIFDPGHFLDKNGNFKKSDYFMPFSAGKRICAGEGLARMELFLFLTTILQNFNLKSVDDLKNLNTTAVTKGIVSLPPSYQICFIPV

[14] = Oral bioavailability in C57BL/6J mouse at 3 mg/kg; assay type: ADME, organism-based; details: in vivo; procedure, shortened: as §1
[15] = AUC in C57BL/6J mouse at 3 mg/kg, iv; assay type: ADME, organism-based; design: dose 3 mg/kg, route intravenous; details: plasma; procedure, shortened: as §1
[16] = Elimination rate constant in C57BL/6J mouse at 3 mg/kg, po; assay type: ADME, organism-based; design: dose 3 mg/kg, route oral; details: in vivo; procedure, shortened: as §1
[17] = system: Mus musculus; experiment: Antidiabetic activity in overnight fasted C57BL/6J mouse assessed as decrease in serum glucose level at 3 mg/kg, po administered 0.5 hrs prior to glucose challenge measured at 30 to 60 mins by DPEC-GOD/POD method; assay type: functional, organism-based; design: dose 3 mg/kg; procedure, shortened: as §2

Chain of Cytochrome P450 2C19 (P33261 whole entry): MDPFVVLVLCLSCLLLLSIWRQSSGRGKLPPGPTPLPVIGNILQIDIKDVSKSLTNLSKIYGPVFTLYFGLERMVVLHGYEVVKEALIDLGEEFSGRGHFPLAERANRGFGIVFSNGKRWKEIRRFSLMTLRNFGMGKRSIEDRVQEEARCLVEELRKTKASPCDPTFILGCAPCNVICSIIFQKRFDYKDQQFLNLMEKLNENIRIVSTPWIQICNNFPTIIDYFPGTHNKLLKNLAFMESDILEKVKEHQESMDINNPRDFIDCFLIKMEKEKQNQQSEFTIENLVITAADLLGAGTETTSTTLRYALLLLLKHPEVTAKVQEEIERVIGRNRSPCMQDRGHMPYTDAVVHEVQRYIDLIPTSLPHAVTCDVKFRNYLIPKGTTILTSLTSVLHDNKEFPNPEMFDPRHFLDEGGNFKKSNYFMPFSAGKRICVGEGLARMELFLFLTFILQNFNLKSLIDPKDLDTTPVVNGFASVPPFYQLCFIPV
Chain of Cytochrome P450 2D6 (P10635 whole entry): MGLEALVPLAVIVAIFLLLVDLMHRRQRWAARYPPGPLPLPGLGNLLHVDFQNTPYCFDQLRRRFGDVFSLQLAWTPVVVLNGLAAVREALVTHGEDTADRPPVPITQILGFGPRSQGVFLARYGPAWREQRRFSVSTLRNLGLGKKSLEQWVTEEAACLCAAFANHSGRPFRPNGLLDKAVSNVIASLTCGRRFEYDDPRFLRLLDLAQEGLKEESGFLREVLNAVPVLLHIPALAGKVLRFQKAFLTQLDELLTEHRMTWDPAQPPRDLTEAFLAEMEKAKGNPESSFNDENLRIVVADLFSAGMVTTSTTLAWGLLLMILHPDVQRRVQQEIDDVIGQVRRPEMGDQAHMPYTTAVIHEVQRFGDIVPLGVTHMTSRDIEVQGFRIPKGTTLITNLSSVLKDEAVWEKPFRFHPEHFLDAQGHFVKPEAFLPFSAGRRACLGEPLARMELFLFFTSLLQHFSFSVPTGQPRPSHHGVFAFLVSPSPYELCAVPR
Chain of Cytochrome P450 3A4 (P08684 whole entry): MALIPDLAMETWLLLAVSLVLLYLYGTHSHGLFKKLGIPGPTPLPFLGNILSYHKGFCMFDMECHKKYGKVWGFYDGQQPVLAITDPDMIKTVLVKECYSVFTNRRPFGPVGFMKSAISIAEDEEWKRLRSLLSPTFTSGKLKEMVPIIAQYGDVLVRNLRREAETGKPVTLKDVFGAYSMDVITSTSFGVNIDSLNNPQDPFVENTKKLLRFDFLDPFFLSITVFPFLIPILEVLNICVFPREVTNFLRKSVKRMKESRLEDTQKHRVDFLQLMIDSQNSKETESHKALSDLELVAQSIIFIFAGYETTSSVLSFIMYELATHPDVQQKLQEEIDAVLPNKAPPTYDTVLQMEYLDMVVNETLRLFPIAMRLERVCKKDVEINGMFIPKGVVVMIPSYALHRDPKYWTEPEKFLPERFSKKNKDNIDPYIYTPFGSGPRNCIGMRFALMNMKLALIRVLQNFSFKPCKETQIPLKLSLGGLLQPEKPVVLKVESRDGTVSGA
Chain of Cytochrome P450 2C9 (P11712 whole entry): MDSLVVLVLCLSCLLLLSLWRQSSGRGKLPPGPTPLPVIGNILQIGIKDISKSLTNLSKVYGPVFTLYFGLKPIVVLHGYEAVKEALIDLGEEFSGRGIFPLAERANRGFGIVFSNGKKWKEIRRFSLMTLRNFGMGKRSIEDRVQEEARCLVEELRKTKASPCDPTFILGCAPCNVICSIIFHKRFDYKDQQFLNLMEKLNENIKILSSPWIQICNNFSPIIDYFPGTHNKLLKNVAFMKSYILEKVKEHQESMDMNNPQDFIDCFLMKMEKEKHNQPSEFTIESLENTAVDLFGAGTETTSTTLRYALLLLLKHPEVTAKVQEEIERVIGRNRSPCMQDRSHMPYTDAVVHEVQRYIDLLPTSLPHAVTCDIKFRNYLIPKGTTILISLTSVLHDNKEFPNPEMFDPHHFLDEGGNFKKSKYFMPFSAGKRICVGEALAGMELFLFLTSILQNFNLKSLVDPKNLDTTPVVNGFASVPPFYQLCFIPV

| inhibition (INH) [1] | inhibition (INH) [2] | Tmax [3] | AUC(0-inf) [5] | inhibition (INH) [7] | inhibition (INH) [8] | Cmax [9] | inhibition (INH) [11] | half-life [12] | inhibition (INH) [13] | bioavailability [14] | AUC [15] | k el [16] | Structure (SMILES) | Activity [4] | Activity [6] | Activity [10] | Activity [17] |
| --- | --- | --- | --- | --- | --- | --- | --- | --- | --- | --- | --- | --- | --- | --- | --- | --- | --- |
| Not Active | Not Active | 16.8 min | 1010 ng·h/mL | Not Active | Not Active | 420 ng/mL | Not Active | 539 min | Not Active | 79.5% | 1270 ng·h/mL | 3.33e-05 s⁻¹ | NC[C@H]1CN(CCc2ccc3c(c2)OCO3)C(=O)C[C@@H]1c1cc(F)ccc1F | 38.29% | 38.9% | 20.62% | – |
| – | – | 13.2 min | 560 ng·h/mL | – | – | 310 ng/mL | – | 93.6 min | – | 75.7% | 740 ng·h/mL | 0.000233 s⁻¹ | N[C@@H](CC(=O)N1CCn2c(nnc2C(F)(F)F)C1)Cc1cc(F)c(F)cc1F [SITAGLIPTIN] | 20.8% | 17.9% | 1.48% | Active |

From ChEMBL document CHEMBL3232926, “Design, synthesis and biological evaluation of novel aminomethyl-piperidones based DPP-IV inhibitors” (Bioorg Med Chem Lett, 2014)
